Source: PubChem
Sampled rows, rich in hits. Any-hit rate of the full collection: about 3.8%.
KCNK3 inh = human KCNK3 channel inhibition, primary screen | O14649 | CHO-KCNK3 thallium flux, FluxOR fluorescence; stronger effect = lower value | B-score at 10 µM | hit rate 0.84% among 340,000 | AID 602410;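 active means B-score under library mean minus 4 SD, starting fluorescence ratio at most library mean plus 5 SD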;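 further: more negative B-score means stronger inhibition of thallium flux through KCNK3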
KCNQ1 act = human KCNQ1 channel potentiation or activation; CHO-K1 KCNQ1, thallium flux FluxOR fluorescence; stronger effect = higher value; B-score at 10 µM; P51787; AID 2648; hit rate 0.35% among 310,000;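 active means fluorescence ratio B-score, a plate-corrected score, at least three library SD, with initial intensity B-score within 5 SD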
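assay system = CHO-K1 cells stably expressing KCNQ1 | medium = assay buffer, equal DMSO in all wells | timing = 37 °C overnight plating, 90-min dark dye load, 20-min compound pretreatment | measured by = kinetic FluxOR thallium fluorescence, 10-s 1-Hz baseline, 110-s post-stimulus read | measure = fluorescence change relative to baseline, converted to B score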
Kir21 block = Kir2.1 (mouse) channel inhibition | hit rate 0.85% among 310,000 | B-score at 10 µM | P35561 | HEK293-Kir2.1, FluxOR thallium flux fluorescence; stronger effect = lower value;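 active means fluorescence ratio B-score at or below minus 3 SD of library scores, with starting-brightness B-score within 2 SD, cut at about -4.2 in these data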;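 further: channel flux triggered by added potassium and thallium sulfate stimulus; B-score of peak minus minimum fluorescence over baseline after thallium stimulus; more negative B-score means stronger Kir2.1 block with less thallium influx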
hERG protect = shields human hERG channel from block by proarrhythmic agents. Q12809. CHO-hERG, FluxOR thallium flux, dofetilide IC70 present. activation (rescue from dofetilide block), less the hit threshold, % at 10 µM. hit rate 0.51% among 310,000;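 active means activation above the mean of controls blocked by dofetilide plus 5 SD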;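 further: thallium influx through hERG after potassium depolarization seen as dye fluorescence rise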
Target sequence (Q12809 whole entry, looked up): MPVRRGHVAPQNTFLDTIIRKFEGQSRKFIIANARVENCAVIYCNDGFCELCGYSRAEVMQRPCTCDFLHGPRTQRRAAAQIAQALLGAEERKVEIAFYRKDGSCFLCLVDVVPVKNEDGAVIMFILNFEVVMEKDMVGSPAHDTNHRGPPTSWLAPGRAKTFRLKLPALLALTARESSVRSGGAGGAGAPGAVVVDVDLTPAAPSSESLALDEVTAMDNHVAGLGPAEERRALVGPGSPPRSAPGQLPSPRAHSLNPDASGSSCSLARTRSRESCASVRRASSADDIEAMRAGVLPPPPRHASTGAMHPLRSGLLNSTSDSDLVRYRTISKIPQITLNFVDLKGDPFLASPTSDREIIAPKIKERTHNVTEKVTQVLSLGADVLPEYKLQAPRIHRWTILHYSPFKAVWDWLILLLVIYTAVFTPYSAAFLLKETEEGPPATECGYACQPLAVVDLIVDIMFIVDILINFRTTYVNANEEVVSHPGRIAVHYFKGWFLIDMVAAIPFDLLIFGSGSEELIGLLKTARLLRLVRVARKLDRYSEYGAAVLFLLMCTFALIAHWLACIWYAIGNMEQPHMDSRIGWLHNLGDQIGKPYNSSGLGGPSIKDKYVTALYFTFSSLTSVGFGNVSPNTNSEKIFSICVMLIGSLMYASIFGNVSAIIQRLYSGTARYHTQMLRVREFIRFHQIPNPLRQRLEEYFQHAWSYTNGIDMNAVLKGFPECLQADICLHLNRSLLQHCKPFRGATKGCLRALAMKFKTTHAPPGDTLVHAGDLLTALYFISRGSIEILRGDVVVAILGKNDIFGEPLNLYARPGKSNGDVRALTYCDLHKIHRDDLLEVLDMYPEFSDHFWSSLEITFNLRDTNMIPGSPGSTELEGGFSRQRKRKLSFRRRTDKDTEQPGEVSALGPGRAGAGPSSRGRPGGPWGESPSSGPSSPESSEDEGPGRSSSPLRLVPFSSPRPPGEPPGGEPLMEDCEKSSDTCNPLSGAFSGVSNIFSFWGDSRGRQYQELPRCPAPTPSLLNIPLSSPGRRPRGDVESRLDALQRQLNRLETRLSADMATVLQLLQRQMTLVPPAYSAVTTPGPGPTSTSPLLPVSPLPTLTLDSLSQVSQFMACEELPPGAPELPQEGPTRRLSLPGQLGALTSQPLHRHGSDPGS
KCNK9 inh = blocks the human KCNK9 two-pore domain potassium channel; B-score at 10 µM; HEK293 KCNK9, FluxOR thallium flux fluorescence; stronger effect = lower value; AID 488922; Q9NPC2; hit rate 1.2% among 310,000;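 active means ratio B-score over 3 SD below the library mean, with starting fluorescence within 5 SD of its mean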;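 further: negative B-score means less thallium flux so channel inhibition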
KCNQ1 block = blocks the human KCNQ1 potassium channel. P51787. CHO-K1 KCNQ1, FluxOR thallium flux fluorescence; stronger effect = higher value. B-score at 10 µM. hit rate 1.3% among 310,000. AID 2642;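 active means compounds whose thallium flux B-score, printed positive for inhibition, exceeds three library SD while starting fluorescence stays within three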;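 further: channel opened by potassium depolarization with thallium stimulus after 20 min compound exposure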
KCNK9 inh conf = confirmation of human KCNK9 potassium channel inhibitors; shares compounds with KCNK9 inh; HEK293 KCNK9 cells, FluxOR thallium flux fluorescence; inhibition, % at 10 µM; hit rate 43% among 4,900;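 active means thallium signal inhibited by more than 5 SD of the compound-free buffer control wells, on both duplicate plates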;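 further: 0% = assay buffer control wells without compound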
Kir21 sel = selectivity of KCNK9 modulators against mouse Kir2.1 | shares compounds with KCNK9 inh | Kir2.1 cells, FluxOR thallium flux fluorescence | inhibition, % at 10 µM | hit rate 4% among 4,900;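 active means thallium signal drop more than 5 SD beyond the mean of the no-compound control wells, seen in both duplicate plates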;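 further: signal is fluorescence rise after thallium addition divided by baseline fluorescence; plate controls were assay buffer only for no effect and full block by chlorpromazine control for full effect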
KCNK9 uninduced = second counter-screen for KCNK9 modulators: effect in non-induced cells; hit rate 40% among 4,900; AID 492997; shares compounds with KCNK9 inh; non-induced KCNK9-HEK293, FluxOR thallium flux; inhibition, % at 10 µM;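 active means thallium signal drop beyond 5 SD of the untreated control mean, on both duplicate plates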;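 further: plate controls were buffer only IC0 wells for no effect and SID17386958 at its maximal inhibitory level for full effect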
Starred values were filed as active, the others as inactive; i = inactive; · = no result given.

SMILES | KCNK3 inh | KCNQ1 act | Kir21 block | hERG protect | KCNK9 inh | KCNQ1 block | KCNK9 inh conf | Kir21 sel | KCNK9 uninduced
O=C(O)c1cccc(CN2C(=O)S/C(=C/c3cccc([N+](=O)[O-])c3)C2=O)c1 | i | i | 0.1 | -16 | i | i | i | i | i
Cc1c(C(=O)Nc2ccc3c(c2)OCO3)oc2ccccc12 | i | i | 0.84 | -12 | -15* | i | 62%* | i | 33%*
Cc1cc(C(=O)Cn2nc(C(=O)O)c3ccccc3c2=O)c(C)n1-c1ccc(OC(F)F)cc1 | i | i | -0.67 | -5 | i | i | i | i | i
COC(=O)c1cc2ccsc2n1Cc1nc(-c2ccc(OC)cc2)oc1C | i | i | 0.21 | -6 | -8.4* | i | 40%* | i | 52%*
COc1ccccc1N1CCN(C(=O)CCSCc2ccccc2F)CC1 | i | i | -0.23 | -24 | i | i | · | · | ·
CC(OC(=O)Cn1cnc2ccccc2c1=O)C(=O)NCc1ccccc1 (centres undefined) | i | i | 3 | -13 | i | i | · | · | ·
COc1ccccc1N1CCN(C2CCCN(Cc3cccc(O)c3)C2)CC1 (centres undefined) | i | i | 0.5 | -7 | i | i | · | · | ·
CCc1cc(C(=O)N2CCCC(N3CCN(c4cccc(C(F)(F)F)c4)CC3)C2)n(C)n1 (centres undefined) | i | i | 1.5 | -9 | i | i | i | i | i
Cc1cc(C)n2nc(C(=O)OCC(=O)Nc3ccc(C)c(S(=O)(=O)N4CCOCC4)c3)nc2n1 | i | · | · | · | · | · | · | · | ·
O=C(c1ccccc1)c1ccc(C(=O)N2CCOCC2)cc1 | i | i | 1.2 | -8 | i | i | · | · | ·
COc1ccccc1N(CC(=O)N1CCN(c2ccc(F)cc2)CC1)S(=O)(=O)c1ccc(C)cc1 | i | i | 0.86 | -13 | i | i | · | · | ·
O=C(Nc1cccc(C(F)(F)F)c1)c1cccnc1 | i | i | 0.02 | -9 | i | i | · | · | ·
O=S(=O)(c1ccc(Cl)s1)N1CCN(Cc2ccccc2)CC1 | i | i | -0.01 | -7 | i | i | i | i | i
O=C(CCc1ccccn1)N1CCCC(N2CCN(c3cccc(C(F)(F)F)c3)CC2)C1 (centres undefined) | i | i | -0.37 | -8 | i | i | · | · | ·
CCOc1ccccc1C(=O)N1CCN(C(c2ccccc2)c2ccccc2)CC1 | i | i | -0.02 | -12 | -8.4* | i | i | i | 26%*
O=S(=O)(Nc1ccc(F)cc1)N1CCOCC1 | i | i | 1.2 | -5 | i | i | · | · | ·
C/C(=N\NC(=O)c1ccccc1F)c1ccc2c(c1)Nc1ccccc1S2 | i | i | -0.74 | 0 | -15* | i | i | i | 28%*
COCCN(C(=O)c1ccc(-c2ccc(Cl)cc2)o1)c1c(N)n(Cc2ccccc2)c(=O)[nH]c1=O | i | i | 1.2 | -8 | i | i | · | · | ·
COC(=O)c1cccc(NC(=O)CSc2nnc(C)n2C)c1 | i | i | 0.9 | -16 | i | i | · | · | ·
NC(=O)C1CCN(C(=O)COc2ccc3ccc(=O)oc3c2)CC1 | i | i | -0.25 | -2 | i | i | · | · | ·
CSc1nc(N(C)CCO)c2sc3nc(-c4ccco4)c4c(c3c2n1)CCC4 | i | i | 2.4 | -5 | i | i | · | · | ·
Cc1cc(C(=O)NCC(=O)OC(C(=O)Nc2cc(C(F)(F)F)ccc2Cl)c2ccccc2)ccc1[N+](=O)[O-] (centres undefined) | -9.5* | i | 0.54 | -6 | -20* | i | 62%* | i | 32%*
O=C(COc1ccc(Br)cc1)N1CCc2ccccc2C1 | i | i | 0.8 | -12 | i | i | · | · | ·
CC1=NN(C(N)=S)C(=O)C1N=Nc1cccc(Cl)c1C (centres undefined) | i | 41* | 0.2 | -11 | i | i | i | i | i
Oc1ccc(Cl)cc1Cc1cc(Cl)ccc1O | i | i | -6* | -37 | -14* | i | 58%* | i | 35%*
SMILES | KCNK3 inh | KCNQ1 act | Kir21 block | hERG protect | KCNK9 inh | KCNQ1 block | KCNK9 inh conf | Kir21 sel | KCNK9 uninduced
CCSC(=O)N1c2ccc(OC)cc2C=CC1C#N (centres undefined) | i | · | · | · | · | · | · | · | ·
Cc1ccc(C(=O)Nc2nnc(NC(=S)Nc3ccccc3)s2)cc1 | i | i | -1.2 | -12 | i | i | i | i | i
Cc1ccc(C(=O)N/N=C/c2cccc(OC(=O)/C=C/c3ccco3)c2)cn1 | i | i | 2.3 | -11 | i | i | · | · | ·
Cc1ccc(NCCC(=O)c2cccc([N+](=O)[O-])c2)c(C)c1 | i | i | 0.15 | -11 | i | i | · | · | ·
COc1ccc(S(=O)(=O)N2CCC(C(=O)NC3CC(C)(C)NC(C)(C)C3)CC2)cc1 | i | i | -0.15 | -4 | i | i | · | · | ·
CCCn1nc(NC(=O)c2cccs2)c2cc3cc(OC)ccc3nc21 | i | i | 0.32 | -5 | -10* | i | i | i | i
CCCOc1ccccc1N/C(=N/c1nc(C)cc(C)n1)NC(=O)COc1ccc(OC)cc1 | i | i | -0.38 | -15 | -27* | 10* | 77%* | i | 41%*
C/C(=N/NC(=O)C(C)n1nc(C)c([N+](=O)[O-])c1C)c1ccc(OCC(N)=O)cc1 (centres undefined) | i | i | -0.31 | -3 | i | i | · | · | ·
COc1ccc(CN(C)Cc2nc(Cc3cccc(F)c3)no2)c2cccnc12 | i | i | -1.6 | -27 | i | i | · | · | ·
O=C(CNC(=O)c1ccccc1)OCc1nnc(-c2ccccc2)o1 | i | i | -0.23 | -15 | i | i | · | · | ·
COc1cccc(NC(=O)N(CCCN2CCOCC2)C(C)c2cc3cccc(OC)c3o2)c1 (centres undefined) | i | i | -0.04 | -2 | -8.3* | i | 40%* | i | 31%*
O=C(c1ccc2nc(N3CCOCC3)sc2c1)N1CCC(Cc2ccccc2)CC1 | i | i | -1.2 | -14 | i | i | i | i | i
CCOCCCNC(=O)CSc1nnc(-c2ccc(S(=O)(=O)N3CCCC3)cc2)n1C | i | i | 0.52 | -9 | i | i | · | · | ·
COc1ccc(C(=O)/C=C/c2ccc(OC)c(COc3ccccc3F)c2)cc1 | i | i | 1.9 | -9 | -16* | i | 70%* | i | 31%*
O=C(CSc1ccccc1)Nc1nnc(C2CC2)s1 | i | i | -4.4 | -3 | i | i | · | · | ·
